According to ChEMBL document CHEMBL4033799, “Stable and Long-Lasting, Novel Bicyclic Peptide Plasma Kallikrein Inhibitors for the Treatment of Diabetic Macular Edema” (J Med Chem, 2018):
pKi: −log10 of the molar value.

Tests used:
[1] = target: T1, Kallikrein-2 (Homo sapiens, UniProt P20151); experiment: Inhibition of recombinant human C-terminal 10His-tagged KLK2 (1 to 261 residues) expressed in mouse NS0 cells using fluorogenic PFR-AMC peptide as substrate after 5 mins by fluorescence based assay
T1 sequence (P20151 whole entry): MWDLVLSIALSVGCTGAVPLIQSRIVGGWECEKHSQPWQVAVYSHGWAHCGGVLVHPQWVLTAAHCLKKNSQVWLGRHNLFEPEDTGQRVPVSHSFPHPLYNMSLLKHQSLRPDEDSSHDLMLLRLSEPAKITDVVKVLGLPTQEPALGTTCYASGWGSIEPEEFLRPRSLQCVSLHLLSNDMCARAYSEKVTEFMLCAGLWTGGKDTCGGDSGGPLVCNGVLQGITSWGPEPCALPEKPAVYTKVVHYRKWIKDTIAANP
In short: (§1)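 Human serine proteases were assayed with substrates and conditions set by each supplier's recommendations. Peptides were first screened at 50 μM. Where inhibition was detected, Ki was determined from activity across peptide concentrations using a tight-binding rate equation.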

[2] = target: Vitamin K-dependent protein C (Homo sapiens, UniProt P04070); experiment: Inhibition of human activated protein C by fluorescence based assay; in short: as §1
[3] = target: T2, Kallikrein-12 (Homo sapiens, UniProt Q9UKR0); experiment: Inhibition of recombinant human C-terminal 10His-tagged KLK12 (18 to 248 residues) expressed in mouse NS0 cells using fluorogenic Boc-VPR-AMC peptide as substrate by fluorescence based assay; in short: as §1
T2 sequence (Q9UKR0 whole entry): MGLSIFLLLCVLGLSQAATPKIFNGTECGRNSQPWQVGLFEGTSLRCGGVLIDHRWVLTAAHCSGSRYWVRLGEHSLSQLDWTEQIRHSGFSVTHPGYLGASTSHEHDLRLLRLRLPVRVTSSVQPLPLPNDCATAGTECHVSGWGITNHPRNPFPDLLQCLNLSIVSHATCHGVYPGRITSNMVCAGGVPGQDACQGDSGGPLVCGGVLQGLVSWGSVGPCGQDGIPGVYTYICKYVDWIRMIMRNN

[4] = Inhibition of dog plasma kallikrein using fluorogenic H-Pro-Phe-Arg-AMC peptide as substrate preincubated for 15 mins followed by substrate addition measured by fluorescence-based assay; settings: read-out: Ki(app)
[5] = target: T3, Complement C1s subcomponent (Homo sapiens, UniProt P09871); experiment: Inhibition of recombinant human C-terminal 6His-tagged complement component C1s (1 to 688 residues) expressed in mouse NS0 cells using fluorogenic Z-Lys-SBzl peptide as substrate after 5 mins by fluorescence based assay; in short: as §1
T3 sequence (P09871 whole entry): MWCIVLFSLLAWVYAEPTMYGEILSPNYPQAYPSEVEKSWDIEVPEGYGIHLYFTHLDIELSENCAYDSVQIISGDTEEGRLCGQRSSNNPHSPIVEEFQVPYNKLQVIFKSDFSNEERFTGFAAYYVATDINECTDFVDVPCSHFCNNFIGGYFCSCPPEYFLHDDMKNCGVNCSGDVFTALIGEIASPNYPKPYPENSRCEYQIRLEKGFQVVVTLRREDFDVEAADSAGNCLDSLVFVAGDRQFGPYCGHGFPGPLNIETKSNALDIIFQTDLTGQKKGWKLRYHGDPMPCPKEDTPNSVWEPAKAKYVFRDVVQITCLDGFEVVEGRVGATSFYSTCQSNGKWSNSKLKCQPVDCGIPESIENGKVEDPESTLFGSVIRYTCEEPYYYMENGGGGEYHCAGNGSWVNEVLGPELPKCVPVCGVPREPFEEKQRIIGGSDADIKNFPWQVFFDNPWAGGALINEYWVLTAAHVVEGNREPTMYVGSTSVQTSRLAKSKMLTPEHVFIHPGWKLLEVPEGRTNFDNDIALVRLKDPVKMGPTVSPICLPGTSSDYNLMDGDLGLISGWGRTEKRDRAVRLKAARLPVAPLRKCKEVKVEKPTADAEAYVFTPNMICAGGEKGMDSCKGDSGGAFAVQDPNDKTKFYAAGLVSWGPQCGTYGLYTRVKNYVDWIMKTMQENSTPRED

[6] = Inhibition of rabbit plasma kallikrein using fluorogenic H-Pro-Phe-Arg-AMC peptide as substrate preincubated for 15 mins followed by substrate addition measured by fluorescence-based assay; set-up: species or system Oryctolagus cuniculus; settings: read-out: Ki(app)
In short: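 Assays ran at 25 °C in 50 mM Tris-HCl, 250 mM NaCl, 1.5 μM BSA, pH 7.5. PKal (nominal 1–2 nM) was preincubated 15 min with serially diluted peptide. […] Human PKal was purified from plasma; rat PKal was made in-house or bought; other species were purified in-house from kaolin-activated plasma.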

[7] = target: T4, Kallikrein-5 (Homo sapiens, UniProt Q9Y337); experiment: Inhibition of recombinant human C-terminal 10His-tagged KLK5 (67 to 293 residues) expressed in mouse NS0 cells using fluorogenic Boc-VPR-AMC peptide as substrate after 5 mins by fluorescence based assay; in short: as §1
T4 sequence (Q9Y337 whole entry): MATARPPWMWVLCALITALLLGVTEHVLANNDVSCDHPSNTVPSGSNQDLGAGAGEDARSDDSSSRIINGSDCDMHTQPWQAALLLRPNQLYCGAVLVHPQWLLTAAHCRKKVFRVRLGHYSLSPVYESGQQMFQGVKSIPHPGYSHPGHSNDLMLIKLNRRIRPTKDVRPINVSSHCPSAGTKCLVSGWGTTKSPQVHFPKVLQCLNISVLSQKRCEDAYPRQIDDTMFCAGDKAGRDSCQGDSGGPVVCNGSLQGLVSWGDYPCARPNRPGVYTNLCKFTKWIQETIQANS

[8] = Inhibition of cynomolgus monkey plasma kallikrein using fluorogenic H-Pro-Phe-Arg-AMC peptide as substrate preincubated for 15 mins followed by substrate addition measured by fluorescence-based assay; settings: read-out: Ki(app)
[9] = target: Granzyme B (Homo sapiens, UniProt P10144); experiment: Inhibition of recombinant human Granzyme B (21 to 247 residues) using […] Ac-IEPD-pNA peptide as substrate […]
In short: (§2)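 Panel of human serine proteases. Substrates and assay conditions followed each supplier's recommendations. Peptides were first screened at 50 μM. Where inhibition was detectable, hydrolytic activity was measured across a range of peptide concentrations. Ki was obtained by fitting to the tight-binding inhibitor rate equation.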

[10] = target: Plasminogen (Homo sapiens, UniProt P00747); experiment: Inhibition of recombinant human plasmin using fluorogenic D-AFK-ANSNH-iC4H9.2HBr peptide as substrate by fluorescence based assay; in short: as §2
[11] = Plasma clearance in Sprague-Dawley rat at 5 mg/kg, iv measured up to 240 mins post dose by LC-MS/MS analysis; type: ADME, organism-based
In short: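 Male Sprague-Dawley rats, 2 per group, given 5 mg/kg intravenously. Blood sampled through tail-vein cannulae at 5, 10, 20, 30, 60, 120, 180 and 240 min into EDTA tubes and spun to plasma.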

[12] = Half life in human vitreous humor at 1 uM measured up to 24 hrs by LC-MS/MS analysis; type: ADME, tissue-based
In short: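 Peptide from a 0.16 mM DMSO stock was added to human, rat or mouse plasma (final 4 μM) or to homogenized human vitreous (final 1 μM), with internal standard. Samples were incubated at 37 °C for up to 24 h and extracted with water/acetonitrile/methanol 1:3:3.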

Granzyme B, sequence (P10144 whole entry, the tested form may be a part): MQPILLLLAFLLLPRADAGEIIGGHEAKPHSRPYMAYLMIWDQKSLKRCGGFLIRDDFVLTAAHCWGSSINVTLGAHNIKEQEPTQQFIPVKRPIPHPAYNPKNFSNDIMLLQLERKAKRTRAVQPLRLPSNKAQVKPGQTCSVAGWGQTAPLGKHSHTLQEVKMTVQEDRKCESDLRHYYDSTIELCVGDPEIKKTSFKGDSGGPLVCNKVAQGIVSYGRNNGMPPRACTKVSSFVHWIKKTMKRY
Plasminogen, sequence (P00747 97-580 limits assumed): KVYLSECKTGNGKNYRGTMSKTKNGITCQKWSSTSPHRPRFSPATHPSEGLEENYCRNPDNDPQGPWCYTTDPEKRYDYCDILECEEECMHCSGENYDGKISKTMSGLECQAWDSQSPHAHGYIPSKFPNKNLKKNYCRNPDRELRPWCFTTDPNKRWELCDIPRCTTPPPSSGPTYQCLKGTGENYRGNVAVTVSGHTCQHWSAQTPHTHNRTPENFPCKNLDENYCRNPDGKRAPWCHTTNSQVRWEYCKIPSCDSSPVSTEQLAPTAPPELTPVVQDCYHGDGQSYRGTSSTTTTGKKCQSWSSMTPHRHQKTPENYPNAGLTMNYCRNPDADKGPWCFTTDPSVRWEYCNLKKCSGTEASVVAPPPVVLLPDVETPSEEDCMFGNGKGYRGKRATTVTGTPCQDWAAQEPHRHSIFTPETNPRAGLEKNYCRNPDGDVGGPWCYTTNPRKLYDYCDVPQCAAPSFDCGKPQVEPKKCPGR
Plasminogen, sequence (P00747 581-810 limits assumed): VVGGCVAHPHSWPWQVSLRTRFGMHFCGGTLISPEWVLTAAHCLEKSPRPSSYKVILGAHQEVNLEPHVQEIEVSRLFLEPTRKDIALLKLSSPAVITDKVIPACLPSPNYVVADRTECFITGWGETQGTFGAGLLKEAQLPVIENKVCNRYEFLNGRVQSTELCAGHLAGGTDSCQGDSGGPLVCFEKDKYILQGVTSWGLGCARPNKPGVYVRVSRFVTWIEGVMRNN
Vitamin K-dependent protein C, sequence (P04070 43-197 limits assumed): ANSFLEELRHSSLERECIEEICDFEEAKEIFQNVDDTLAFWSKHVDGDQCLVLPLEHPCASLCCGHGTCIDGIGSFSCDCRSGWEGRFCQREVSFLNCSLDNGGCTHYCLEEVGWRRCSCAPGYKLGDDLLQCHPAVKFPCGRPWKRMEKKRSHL
Vitamin K-dependent protein C, sequence (P04070 212-461 limits assumed): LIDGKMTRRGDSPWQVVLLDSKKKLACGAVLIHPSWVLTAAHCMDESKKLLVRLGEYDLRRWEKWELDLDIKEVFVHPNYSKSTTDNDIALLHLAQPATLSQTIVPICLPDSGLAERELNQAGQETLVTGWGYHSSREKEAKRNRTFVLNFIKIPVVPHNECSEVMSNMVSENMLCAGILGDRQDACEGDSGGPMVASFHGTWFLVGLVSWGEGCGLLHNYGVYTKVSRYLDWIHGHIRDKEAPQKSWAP

pKi [1] | pKi [2] | pKi [3] | pKi [4] | pKi [5] | pKi [6] | pKi [7] | pKi [8] | pKi [9] | pKi [10] | clearance [11] [mL/min/kg] | half-life at 1 µM [12] [h] | Structure (SMILES)
5.00 | < 4.30 | < 4.30 | 7.66 | < 4.30 | 5.58 | 6.10 | 9.07 | < 4.30 | < 4.30 |  |  | CC[C@H](C)[C@@H]1NC(=O)[C@H](CC(=O)O)NC(=O)[C@@H]2CCCN2C(=O)[C@H](Cc2ccc(O)cc2)NC(=O)[C@H](Cc2ccc(O)cc2)NC(=O)[C@H](C(C)C)NC(=O)[C@@H]2CSCc3cc(cc(c3)CSC[C@@H](C(=O)N[C@@H](C)C(=O)N(C)CC(=O)N(C)CC(=O)N(C)CC(=O)N[C@H](CCCNC(=N)N)C(=O)N[C@H](CCCNC(=N)N)C(=O)O)NC1=O)CSC[C@H](NC(C)=O)C(=O)N[C@@H](CO)C(=O)N[C@@H](Cc1ccccc1)C(=O)N1CCC1C(=O)N[C@@H](Cc1ccc(O)cc1)C(=O)N[C@@H](CCCCNC(=N)N)C(=O)N2 (stereo partly drawn)
5.00 | < 4.30 | < 4.30 | 7.10 |  | 5.47 | < 4.30 | 8.57 | < 4.30 | < 4.30 | 6.2 | > 24 | CC(=O)N[C@H]1CSCc2cc3cc(c2)CSC[C@H](NC(=O)[C@H](CCCCNC(=N)N)NC(=O)[C@H](Cc2ccc(O)cc2)NC(=O)[C@@H]2CCN2C(=O)[C@H](Cc2ccccc2)NC(=O)[C@H](CO)NC1=O)C(=O)N[C@@H](C)CN[C@@H](Cc1cnc[nH]1)C(=O)N[C@@H](CCC(N)=O)C(=O)N[C@@H](CC(=O)O)C(=O)N[C@@H](CC(C)C)C(=O)N[C@H](C(=O)O)CSC3
< 4.30 | < 4.30 | < 4.30 | 6.30 | < 4.30 | 5.84 | 4.30 | 8.51 | < 4.30 | < 4.30 | 8.2 | > 24 | CC(=O)N[C@H]1CSCc2cc3cc(c2)CSC[C@H](C(=O)N[C@@H](C)C(=O)N(C)CC(=O)N(C)CC(=O)N(C)CC(=O)N[C@H](CCCNC(=N)N)C(=O)N[C@H](CCCNC(=N)N)C(=O)O)NC(=O)[C@H](CC(C)C)NC(=O)[C@@H]2CCCN2C(=O)[C@H](C)NC(=O)[C@H](CC(=O)O)NC(=O)[C@H](Cc2c[nH]c4ccccc24)NC(=O)[C@@H]2CCCN2C(=O)[C@H](CSC3)NC(=O)[C@H](Cc2c[nH]c3ccccc23)NC(=O)[C@@H]2CCCN2C(=O)[C@H](CC(N)=O)NC(=O)[C@H](Cc2c[nH]c3ccccc23)NC(=O)[C@H]([C@@H](C)O)NC(=O)[C@H](CC(N)=O)NC1=O
